ChEMBL document CHEMBL4765370, “Design, synthesis, and biological evaluation of aryl piperazines with potential as antidiabetic agents via the stimulation of glucose uptake and inhibition of NADH:ubiquinone oxidoreductase” (Eur J Med Chem, 2020)

How the values were obtained:
[1] = AUClast in C57 Black mouse liver at 10 mg/kg, po; format: ADME, organism-based; set-up: time 0 - last, route oral, dose 10 mg/kg
In short: (§1)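 Male C57BL/6 mice were given a single 10 mg/kg dose either intravenously or orally. The oral and IV solutions were formulated in 10% DMSO, 10% cremaphor and 80% saline. Concentrations in plasma and in the tissues collected were determined after dosing, with n = 3 per route. Values are given as mean ± SEM.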

[2] = Cmax in C57 Black mouse plasma at 10 mg/kg, po; format: ADME, organism-based; set-up: route oral, dose 10 mg/kg; in short: as §1
[3] = Intrinsic clearance in mouse hepatocytes at 1 uM up to 120 mins by HPLC-MS/MS analysis; format: ADME, cell-based, Hepatocyte; details: 2 h
[4] = Volume of distribution in C57 Black mouse kidney at 10 mg/kg, iv; format: ADME, organism-based
In short: (§2)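 Male C57BL/6 mice (n = 3) dosed at 10 mg/kg by IV or oral (PO) route. Dosing solutions were formulated in 10% DMSO, 10% cremaphor and 80% saline. Compound levels were measured in plasma and tissues over time, and values are given as mean ± SEM.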

[5] = AUCinfinity in C57 Black mouse kidney at 10 mg/kg, iv; format: ADME, organism-based; set-up: route intravenous, time infinity, dose 10 mg/kg; in short: as §1
[6] = Half life in human microsomes at 1 uM up to 120 mins by HPLC/MS-MS analysis; format: ADME, Microsome
[7] = Tmax in C57 Black mouse liver at 10 mg/kg, po; format: ADME, organism-based; in short: as §2
[8] = Half life in mouse hepatocytes at 1 uM up to 120 mins by HPLC-MS/MS analysis; format: ADME, cell-based, Hepatocyte
[9] = Protein binding human serum at 1 uM after 60 to 120 mins by HPLC-MS/MS analysis; format: ADME, cell-free; details: time 60-120 min, read-out: PB (converted)
CYP2C9 = CYP2C9 (Homo sapiens, UniProt P11712); experiment: Inhibition of human CYP2C9 using fluorogenic substrate incubated for 60 mins in presence of NADPH by fluorescence assay relative to control; format: ADME; details: probe fluorogenic substrate
In short: (§3)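 Baculosomes each expressing a single cDNA-derived human P450 isozyme were incubated with compound at 10 µM, a fluorogenic substrate and NADPH. Incubation was at 37 °C for at least 60 min before fluorescence was read, n = 3.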

[10] = Lipophilicity, logP of compound; format: physicochemical; details: octanol/water
[11] = Volume of distribution in C57 Black mouse liver at 10 mg/kg, iv; format: ADME, organism-based; in short: as §2
[12] = AUClast in C57 Black mouse kidney at 10 mg/kg, po; format: ADME, organism-based; set-up: time 0 - last, route oral, dose 10 mg/kg; in short: as §1
[13] = Half life in C57 Black mouse plasma at 10 mg/kg, po; format: ADME, organism-based; in short: as §2
[14] = AUCall in C57 Black mouse muscle at 10 mg/kg, iv; format: ADME, organism-based, Muscle tissue; set-up: dose 10 mg/kg; in short: as §1
[15] = AUCinfinity in C57 Black mouse brain at 10 mg/kg, po; format: ADME, organism-based; set-up: route oral, time infinity, dose 10 mg/kg; in short: as §1
[16] = Protein binding mouse serum at 1 uM after 60 to 120 mins by HPLC-MS/MS analysis; format: ADME, cell-free; details: time 60-120 min, read-out: PB (converted)
[17] = Volume of distribution in C57 Black mouse brain at 10 mg/kg, iv; format: ADME, organism-based; in short: as §2
[18] = AUClast in C57 Black mouse brain at 10 mg/kg, po; format: ADME, organism-based; set-up: route oral, time 0 - last, dose 10 mg/kg; in short: as §1
[19] = Bioavailability in C57 Black mouse at 10 mg/kg, iv or po; details: in vivo
[20] = Tmax in C57 Black mouse spleen at 10 mg/kg, iv; format: ADME, organism-based; in short: as §2
[21] = AUCall in C57 Black mouse plasma at 10 mg/kg, po; format: ADME, organism-based; set-up: dose 10 mg/kg; in short: as §1
[22] = Tmax in C57 Black mouse plasma at 10 mg/kg, po; format: ADME, organism-based; in short: as §2
[23] = Clearance in C57 Black mouse plasma at 10 mg/kg, iv; format: ADME, organism-based; details: in vivo; in short: as §1
CYP1A2 = biological target: T1, CYP1A2 (Homo sapiens, UniProt P05177); experiment: Inhibition of human CYP1A2 using fluorogenic substrate incubated for 60 mins in presence of NADPH by fluorescence assay relative to control; format: ADME; details: probe fluorogenic substrate; in short: as §3
T1 sequence (P05177 whole entry): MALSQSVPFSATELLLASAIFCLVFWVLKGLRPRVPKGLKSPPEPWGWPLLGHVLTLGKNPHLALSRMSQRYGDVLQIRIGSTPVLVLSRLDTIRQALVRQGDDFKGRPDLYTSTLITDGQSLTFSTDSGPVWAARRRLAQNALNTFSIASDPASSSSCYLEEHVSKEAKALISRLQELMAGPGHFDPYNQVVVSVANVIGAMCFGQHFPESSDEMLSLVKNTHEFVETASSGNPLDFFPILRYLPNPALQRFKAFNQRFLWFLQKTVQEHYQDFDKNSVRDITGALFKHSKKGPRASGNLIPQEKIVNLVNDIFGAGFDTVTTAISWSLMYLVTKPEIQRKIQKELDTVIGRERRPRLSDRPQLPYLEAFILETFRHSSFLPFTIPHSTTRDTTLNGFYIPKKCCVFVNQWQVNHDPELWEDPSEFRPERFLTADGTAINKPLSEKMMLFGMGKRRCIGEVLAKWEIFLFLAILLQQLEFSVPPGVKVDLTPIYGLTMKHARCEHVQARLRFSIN

[24] = Half life in human plasma at 1 uM after 60 to 120 mins by HPLC-MS/MS analysis; format: ADME, cell-free; details: time 60-120 min
In short: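 Buffer containing test compound at 1 µM was mixed with human or mouse blood plasma and incubated at 37 °C for 60–120 min. Parent compound remaining gave the plasma half-life and the percentage stable at 2 h.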

[25] = Cmax in C57 Black mouse kidney at 10 mg/kg, iv; format: ADME, organism-based; set-up: route intravenous, dose 10 mg/kg; in short: as §1
[26] = AUClast in C57 Black mouse spleen at 10 mg/kg, po; format: ADME, organism-based; set-up: time 0 - last, route oral, dose 10 mg/kg; in short: as §1
[27] = AUCall in C57 Black mouse spleen at 10 mg/kg, iv; format: ADME, organism-based; set-up: dose 10 mg/kg; in short: as §1
[28] = Half life in C57 Black mouse spleen at 10 mg/kg, iv; format: ADME, organism-based; in short: as §2
[29] = Half life in C57 Black mouse spleen at 10 mg/kg, po; format: ADME, organism-based; in short: as §2
[30] = AUCinfinity in C57 Black mouse liver at 10 mg/kg, po; format: ADME, organism-based; set-up: time infinity, route oral, dose 10 mg/kg; in short: as §1
[31] = Cmax in C57 Black mouse spleen at 10 mg/kg, po; format: ADME, organism-based; set-up: route oral, dose 10 mg/kg; in short: as §1
[32] = AUCinfinity in C57 Black mouse spleen at 10 mg/kg, iv; format: ADME, organism-based; set-up: time infinity, route intravenous, dose 10 mg/kg; in short: as §1
[33] = Tmax in C57 Black mouse kidney at 10 mg/kg, iv; format: ADME, organism-based; in short: as §2
[34] = Half life in C57 Black mouse brain at 10 mg/kg, iv; format: ADME, organism-based; in short: as §1
[35] = AUCall in C57 Black mouse brain at 10 mg/kg, iv; format: ADME, organism-based; set-up: dose 10 mg/kg; in short: as §1
[36] = Tmax in C57 Black mouse liver at 10 mg/kg, iv; format: ADME, organism-based; in short: as §2
[37] = Volume of distribution in C57 Black mouse plasma at 10 mg/kg, iv; format: ADME, organism-based; in short: as §2
[38] = Clearance in C57 Black mouse assessed as liver blood flow at 10 mg/kg, iv or po; format: ADME, organism-based; details: in vivo
[39] = AUClast in C57 Black mouse plasma at 10 mg/kg, po; format: ADME, organism-based; set-up: route oral, time 0 - last, dose 10 mg/kg; in short: as §1

Chain of CYP2C9 (P11712 whole entry): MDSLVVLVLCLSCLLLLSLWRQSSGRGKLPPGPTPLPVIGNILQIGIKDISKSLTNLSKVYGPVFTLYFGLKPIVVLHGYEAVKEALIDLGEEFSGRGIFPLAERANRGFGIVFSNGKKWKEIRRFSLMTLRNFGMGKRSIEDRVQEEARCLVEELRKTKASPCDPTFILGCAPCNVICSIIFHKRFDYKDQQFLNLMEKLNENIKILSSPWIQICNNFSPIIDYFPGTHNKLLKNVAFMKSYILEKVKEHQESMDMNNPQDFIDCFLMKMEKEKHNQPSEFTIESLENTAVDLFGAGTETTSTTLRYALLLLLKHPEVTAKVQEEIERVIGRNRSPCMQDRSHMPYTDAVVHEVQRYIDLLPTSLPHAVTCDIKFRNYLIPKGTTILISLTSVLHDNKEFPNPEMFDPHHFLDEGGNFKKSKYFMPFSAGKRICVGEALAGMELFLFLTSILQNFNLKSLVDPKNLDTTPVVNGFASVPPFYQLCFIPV

SMILES: O=C(CCCc1cccs1)N1CCN(c2ccc(C(F)(F)F)cc2)CC1
- AUC(0-t) [1]: 4050 ng·h/mL
- Cmax [2]: 787 ng/mL
- CLH [3]: 8 µL/min
- Vd [4]: 3.06 L/kg
- AUC(0-inf) [5]: 348 ng·h/mL
- half-life at 1 µM [6]: 12 min
- Tmax [7]: 15 min
- half-life at 1 µM [8]: 126 min
- fraction unbound at 1 µM [9]: 0.0052
- inhibition at 1 h (CYP2C9): 74.2%
- logP [10]: 4.79
- Vd [11]: 3.06 L/kg
- AUC(0-t) [12]: 1220 ng·h/mL
- half-life [13]: 45.6 min
- AUC [14]: 77.3 ng·h/mL
- AUC(0-inf) [15]: 774 ng·h/mL
- fraction unbound at 1 µM [16]: 0.0052
- Vd [17]: 1.83 L/kg
- AUC(0-t) [18]: 763 ng·h/mL
- Bioavailability [19]: 21.4%
- Tmax [20]: 1.8 min
- AUC [21]: 520 ng·h/mL
- Tmax [22]: 15 min
- CL [23]: 68.37 mL/min/kg
- inhibition at 1 h (CYP1A2): 53.7%
- half-life at 1 µM [24]: 808 min
- Cmax [25]: 552 ng/mL
- AUC(0-t) [26]: 1260 ng·h/mL
- AUC [27]: 463 ng·h/mL
- half-life [28]: 66 min
- half-life [29]: 66 min
- AUC(0-inf) [30]: 4090 ng·h/mL
- Cmax [31]: 1100 ng/mL
- AUC(0-inf) [32]: 475 ng·h/mL
- Tmax [33]: 1.8 min
- half-life [34]: 30 min
- AUC [35]: 246 ng·h/mL
- Tmax [36]: 1.8 min
- Vd [37]: 1.69 L/kg
- clearance [38]: 90 mL/min/kg
- AUC(0-t) [39]: 520 ng·h/mL
